Data taken from article PMC5920785 (Bioorganic & medicinal chemistry, 2017).

Key:
[1] = test system: MYCN2 neuroblastoma cells; assay: Cell viability assay; type: cell-based, human; settings: MTS; for effect on viability of MYCN2 cells: highest concentration tested (1 μM), 24 h exposure
Summary of the method: (§1)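 Cells plated overnight in RPMI with 10% heat-inactivated FBS, penicillin (100 U/ml) and streptomycin (100 μg/ml), at 37 °C in humidified 5% CO2. […] MTS read-out by absorbance at 490 nm. Two experiments, each in triplicate wells (n=6); viability averaged relative to untreated cells.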

[2] = test system: SK-N-SH neuroblastoma cells; assay: Cell viability assay; type: cell-based, human; settings: MTS; for effect on viability of SK-N-SH cells: highest concentration tested (1 μM), 24 h exposure
Summary of the method: as §1

[3] = target: 20S constitutive proteasome CT-L (β5) (Homo sapiens, UniProt P20618+P28074); assay: In vitro proteasome activity assay, constitutive proteasome CT-L activity; type: biochemical
[4] = target: 20S constitutive proteasome C-L (β1) (Homo sapiens, UniProt P28072+Q99436); assay: In vitro proteasome activity assay, constitutive proteasome C-L activity; type: biochemical
[5] = target: immunoproteasome T-L (β2) (Homo sapiens, UniProt P40306+P49720); assay: In vitro proteasome activity assay, immunoproteasome T-L activity; type: biochemical
[6] = target: immunoproteasome CT-L (β5) (Homo sapiens, UniProt P20618+P28062); assay: In vitro proteasome activity assay, immunoproteasome CT-L activity; type: biochemical; settings: for effect on CT-L activity of the immunoproteasome: at ≤10 μM; for change of CT-L activity of the immunoproteasome on inhibition of T-L activity: Fig. S1
[7] = target: immunoproteasome C-L (β1) (Homo sapiens, UniProt P28065); assay: In vitro proteasome activity assay, immunoproteasome C-L activity; type: biochemical; settings: for effect on C-L activity of the immunoproteasome: at ≤10 μM
[8] = target: 20S constitutive proteasome T-L (β2) (Homo sapiens, UniProt P49720+Q99436); assay: In vitro proteasome activity assay, constitutive proteasome T-L activity; type: biochemical
[9] = test system: SK-N-Be(2)c neuroblastoma cells; assay: Cell viability assay; type: cell-based, human; settings: highest concentration tested (1 μM), 24 h exposure, MTS
Summary of the method: as §1

## CC(C)C[C@H](NC(=O)[C@H](Cc1ccccc1)NC(=O)c1cnccn1)B(O)O [BTZ, bortezomib, reference compound]
[1]; at 0.1–1 μM, 24 h
  cytotoxic effect in MYCN2 cells: strong cytotoxic effects
[2]; at 0.1–1 μM, 24 h
  cytotoxic effect in SK-N-SH cells: strong cytotoxic effects

## CCCCCCCCCCCCNC(=O)N[C@H](C(=O)N[C@H]1CSCCNC(=O)/C=C/[C@H](C)NC1=O)C(C)C [Compound 1, (S)-2-(3-Dodecylureido)-3-methyl-N-((8S,11R,E)-8-methyl-5,10-dioxo-1-thia-4,9-diazacyclododec-6-en-11-yl)butanamide]
[3]
  Ki: 0.28 µM
[4]
  Ki: > 10 µM
[5]
  Ki: 1.39 µM
[6]
  Ki: > 10 µM
  effect on CT-L activity of the immunoproteasome: no effect
[7]
  Ki: > 10 µM
  effect on C-L activity of the immunoproteasome: no effect
[8]
  Ki: 1.76 µM

## CC(C)Cc1ccc([C@H](C)C(=O)N[C@H](C(=O)N[C@H]2CSCCNC(=O)/C=C/[C@H](C)NC2=O)C(C)C)cc1 [Compound 5, (S)-2-((S)-2-(4-Isobutylphenyl)propanamido)-3-methyl-N-((8S,11R,E)-8-methyl-5,10-dioxo-1-thia-4,9-diazacyclododec-6-en-11-yl)butanamide]
[3]
  Ki: 0.91 µM
[4]
  Ki: > 10 µM
[5]
  Ki: 0.74 µM
[9]
  effect on viability of SK-N-Be(2)c cells: minimal effects
[6]
  Ki: > 10 µM
  change of CT-L activity of the immunoproteasome on inhibition of T-L activity: stimulate the CT-L activity
  effect on CT-L activity of the immunoproteasome: no effect
[7]
  Ki: > 10 µM
  effect on C-L activity of the immunoproteasome: no effect
[8]
  Ki: 1.07 µM
[1]
  effect on viability of MYCN2 cells: minimal effects
[2]
  effect on viability of SK-N-SH cells: minimal effects

## CC(C)[C@H](NC(=O)c1cnccn1)C(=O)N[C@H]1CSCCNC(=O)/C=C/[C@H](C)NC1=O [Compound 6, N-((S)-3-Methyl-1-(((8S,11R,E)-8-methyl-5,10-dioxo-1-thia-4,9-diazacyclododec-6-en-11-yl)amino)-1-oxobutan-2-yl)pyrazine-2-carboxamide]
[3]
  Ki: 1.22 µM
[4]
  Ki: > 10 µM
[5]
  Ki: 0.75 µM
[9]
  effect on viability of SK-N-Be(2)c cells: minimal effects
[6]
  Ki: > 10 µM
  change of CT-L activity of the immunoproteasome on inhibition of T-L activity: stimulate the CT-L activity
  effect on CT-L activity of the immunoproteasome: no effect
[7]
  Ki: > 10 µM
  effect on C-L activity of the immunoproteasome: no effect
[8]
  Ki: 0.92 µM
[1]
  effect on viability of MYCN2 cells: minimal effects
[2]
  effect on viability of SK-N-SH cells: minimal effects
